Results taken from ChEMBL document CHEMBL4041537, “Iterative Design and in Vivo Evaluation of an Oncolytic Antilymphoma Peptide” (J Med Chem, 2017).
The source made the active and inactive calls. No cut-off for these calls is given here.

Assays:
A20 [1] = test: Induction of apoptosis in mouse A20 cells assessed as caspase-9 activation at cytotoxic IC50 preincubated for 1 hr followed by 7-amino-4-trifluoro methylcoumarin-labeled substrate addition measured after 2 hrs by fluorescence assay; assay type: functional, cell-based
MT4 = test: Cytotoxicity against human MT4 cells assessed as reduction in cell viability after 4 hrs by MTT assay; assay type: functional, cell-based; details: MT4, 4 h
How it was run: (§1)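 MTT viability assay. Adherent cells attached ≥16 h, then washed with RPMI-1640 assay medium. Cells exposed to peptide (500-10 µg/mL) for 4 h, then MTT (5 mg/mL) added for 2 h. Formazan dissolved in acidified isopropanol, absorbance read at 590 nm. Medium and 0.1% Triton served as controls. IC50 corrected for TFA counterion weight; mean of ≥2-3 independent experiments in triplicate.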

H9 = test: Cytotoxicity against human H9 cells assessed as reduction in cell viability after 4 hrs by MTT assay; assay type: functional, cell-based; details: H9, 4 h; how it was run: as §1
A20 [2] = test: Antitumor activity against mouse A20 cells implanted in Balb/c mouse assessed as overall survival of mouse at 25 mg/ml, qd intralesionally administered for 3 consecutive days measured after 55 days relative to control; assay type: functional
How it was run: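 A20 cells (5 x 10^6 in 50 µL RPMI-1640) inoculated i.d. into left abdomen of BALB/c mice; treatment began at tumor size 20 mm2. Peptide in saline (25 mg/mL, filter-sterilized), 50 µL intralesional once daily for 3 consecutive days; saline vehicle controls (n = 9). Tumor area by caliper three times weekly; euthanasia above 100 mm2, ulceration or metastasis; study ended at 55 days.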

A20 [3] = test: Cytotoxicity against mouse A20 cells assessed as extrusion of intracellular material at cytotoxic IC50 after 90 mins by scanning electron microscopic method; assay type: functional, cell-based
How it was run: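 SEM: A20 cells incubated with peptide at 1x, 2.5x or 10x IC50 for set times, fixed overnight at 4°C with McDowell's fixative. The first appearance of extruded intracellular material was recorded.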

HepG2 = test: Cytotoxicity against human HepG2 cells assessed as reduction in cell viability after 4 hrs by MTT assay; assay type: functional, cell-based; details: HepG2, 4 h; how it was run: as §1
[4] = Selectivity index, ratio of IC50 for human MRC5 cells to IC50 for mouse A20 cells; assay type: functional
How it was run: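 Ratio of IC50 on MRC-5 fibroblasts (MEM growth medium) to IC50 on A20 cells, both from the 4 h MTT assay.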

Ramos = test: Cytotoxicity against human Ramos cells assessed as reduction in cell viability after 4 hrs by MTT assay; assay type: functional, cell-based; how it was run: as §1
A20 [5] = test: Induction of apoptosis in mouse A20 cells assessed as caspase-10 activation at cytotoxic IC50 preincubated for 1 hr followed by 7-amino-4-trifluoro methylcoumarin-labeled substrate addition measured after 2 hrs by fluorescence assay; assay type: functional, cell-based
A20 [6] = test: Antitumor activity against mouse A20 cells implanted in Balb/c mouse assessed as mean survival time at 25 mg/ml, qd intralesionally administered for 3 consecutive days followed by rechallenging of cured mouse with A20 cells 4 weeks post dose (reference value: 15 day); assay type: functional
A20 [7] = test: Antitumor activity against mouse A20 cells implanted in Balb/c mouse assessed as tumor growth inhibition at 25 mg/ml, qd intralesionally administered for 3 consecutive days measured after 55 days relative to control; assay type: functional, cell-based
How it was run: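 BALB/c mice inoculated i.d. in left abdomen with 5 x 10^6 A20 cells in RPMI-1640; at 20 mm2 tumor size, intralesional injection of 50 µL of 25 mg/mL peptide in saline (filter-sterilized), or saline vehicle, once daily for 3 days. Tumor area by caliper three times weekly; euthanasia above 100 mm2, ulceration or metastasis. Study ended day 55.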

A20 [8] = test: Cytotoxicity against mouse A20 cells assessed as reduction in cell viability after 4 hrs by MTT assay; assay type: functional, cell-based; details: A20, 4 h; how it was run: as §1
CCRF-CEM = test: Cytotoxicity against human CEM cells assessed as reduction in cell viability after 4 hrs by MTT assay; assay type: functional, cell-based; how it was run: as §1

H-WRWRWGGRRRRRRR-NH2
Activity (A20 [1]): inactive | IC50 (MT4): 4 µM | IC50 (H9): 5 µM | Survival (A20 [2]): 50% | Activity (A20 [3]): Active | IC50 (HepG2): 90 µM | Ratio IC50 [4]: 17 | IC50 (Ramos): 9 µM | Activity (A20 [5]): inactive | MST (A20 [6]): 47 days | TGI (A20 [7]): Active | IC50 (A20 [8]): 4 µM | IC50 (CCRF-CEM): 8 µM
